This is an account of results in ChEMBL document CHEMBL1955790, “One pot synthesis and anticancer activity of dimeric phloroglucinols” (Bioorg Med Chem Lett, 2012).

Holding throughout (type): functional
One experiment has as its system ACHN. Description: Growth inhibition of human ACHN cells at 10 uM after 48 hrs by WST-8 assay. Conditions: read-out: GI. An outline of the steps: (§1)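 ATCC cells kept in DMEM with 10% FBS and antibiotics at 37 °C, 5% CO2. Seeded 5×10^3/well, incubated overnight, then treated with compound for 48 h against a DMSO vehicle control (≤0.1%). CCK-8 (WST-8) reduction by live-cell dehydrogenases read at 450 nm (corrected 650 nm) after 4 h at 37 °C. Viable cells expressed as % of the DMSO control.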
(In general: Formazan colour is commonly taken as a measure of viable cells.)

A further experiment has as its system PANC-1. Description: Growth inhibition of human PANC1 cells at 10 uM after 48 hrs by WST-8 assay. Conditions: PANC-1, 48 h, read-out: GI. An outline of the steps: as §1
A further experiment deals with Calu-1. Description: Growth inhibition of human Calu1 cells at 10 uM after 48 hrs by WST-8 assay. As to conditions: Calu-1, 48 h, read-out: GI. The essentials:
as §1

The subject of the next experiment is NCI-H460. In words: Growth inhibition of human NCI-H460 cells at 10 uM after 48 hrs by WST-8 assay. Conditions: NCI-H460, 48 h, read-out: GI. The essentials:
as §1

In the next experiment the test system is HCT-116. In words: Growth inhibition of human HCT116 cells at 10 uM after 48 hrs by WST-8 assay. Conditions: HCT-116, 48 h, read-out: GI. The essentials: as §1

In the case of `CC(C)CC(=O)c1c(O)c(C(=O)CC(C)C)c(O)c(C(c2ncc[nH]2)c2c(O)c(C(=O)CC(C)C)c(O)c(C(=O)CC(C)C)c2O)c1O`, the inhibition of growth at 10 µM in the experiment on ACHN came out at 0%; in the experiment on PANC-1, 0%; in the experiment with Calu-1 it was 11%; in the experiment on NCI-H460, 15%; in the experiment with HCT-116, 0%.

As to `CC(=O)c1c(O)c(Cc2c(O)c(C(C)=O)c(O)c(C(C)=O)c2O)c(O)c(C(C)=O)c1O`, the inhibition of growth at 10 µM in the experiment with ACHN was found to be 46%; in the experiment on PANC-1, 22%; with Calu-1, 39%; in the experiment with NCI-H460, 0%; with HCT-116 it was 8%.

As to `CC(=O)c1c(O)cc(O)c(C(C)=O)c1O`, the inhibition of growth at 10 µM with ACHN turned out to be 44%; with PANC-1 it was 0%; with Calu-1, 0%; in the experiment with NCI-H460, 25%; in the experiment on HCT-116, 0%.

In the case of `CC(C)CC(=O)c1c(O)c(Cc2c(O)c(C(=O)CC(C)C)c(O)c(C(=O)CC(C)C)c2O)c(O)c(C(=O)CC(C)C)c1O`, the inhibition of growth at 10 µM worked out at 35% with ACHN; 0% in the experiment with PANC-1; 7% in the experiment on Calu-1; 3% in the experiment on NCI-H460; 1% with HCT-116.

With `CC(C)CC(=O)c1c(O)c(C(=O)CC(C)C)c(O)c(C(c2cc3ccccc3o2)c2c(O)c(C(=O)CC(C)C)c(O)c(C(=O)CC(C)C)c2O)c1O`, the inhibition of growth at 10 µM was found to be 7% in the experiment with ACHN; 0% with PANC-1; 56% in the experiment with Calu-1; 37% in the experiment with NCI-H460; 20% with HCT-116.

Turning to `CC(C)CC(=O)c1c(O)c(C=O)c(O)c(Cc2c(O)c(C=O)c(O)c(C(=O)CC(C)C)c2O)c1O`, the inhibition of growth at 10 µM with ACHN came to 35%; with PANC-1, 15%; in the experiment on Calu-1, 29%; in the experiment on NCI-H460, 0%; in the experiment with HCT-116, 9%.

On to `CC(C)CC(=O)c1c(O)cc(O)c(C(=O)CC(C)C)c1O`, for which the inhibition of growth at 10 µM in the experiment with ACHN worked out at 30%; in the experiment with PANC-1, 0%; with Calu-1, 0%; in the experiment on NCI-H460 it was 46%; with HCT-116, 55%.

`CC(C)CC(=O)c1c(O)c(C(=O)CC(C)C)c(O)c(C(c2c(O)c(C(=O)CC(C)C)c(O)c(C(=O)CC(C)C)c2O)c2cccc3ccccc23)c1O`: the inhibition of growth at 10 µM was 6% with ACHN; 17% in the experiment with PANC-1; 15% in the experiment on Calu-1; 26% with NCI-H460; 0% with HCT-116.

Take `CC(C)CC(=O)c1c(O)c(C=O)c(O)c(C(c2ccc(-c3ccccc3)cc2)c2c(O)c(C=O)c(O)c(C(=O)CC(C)C)c2O)c1O`: the inhibition of growth at 10 µM with ACHN worked out at 0%; with PANC-1, 0%; in the experiment with Calu-1, 0%; in the experiment with NCI-H460 it was 28%; with HCT-116, 5%.

With `CC(C)CC(=O)c1c(O)c(C=O)c(O)c(C(c2ncc[nH]2)c2c(O)c(C=O)c(O)c(C(=O)CC(C)C)c2O)c1O`, the inhibition of growth at 10 µM with ACHN was 38%; in the experiment on PANC-1, 0%; in the experiment on Calu-1, 0%; in the experiment with NCI-H460, 22%; in the experiment on HCT-116, 18%.

Take `CC(C)CC(=O)c1c(O)c(C=O)c(O)c(C(c2ccc(C(F)(F)F)cc2C(F)(F)F)c2c(O)c(C=O)c(O)c(C(=O)CC(C)C)c2O)c1O`: the inhibition of growth at 10 µM with ACHN was 0%; in the experiment with PANC-1 it was 0%; in the experiment with Calu-1, 6%; in the experiment with NCI-H460, 5%; in the experiment with HCT-116, 14%.

In the case of `CC(C)C(=O)c1c(O)cc(O)c(C(=O)C(C)C)c1O`, the inhibition of growth at 10 µM is 33% in the experiment with ACHN; 0% with PANC-1; 15% with Calu-1; 22% in the experiment with NCI-H460; 0% with HCT-116.

As for `CC(C)C(=O)c1c(O)c(Cc2c(O)c(C(=O)C(C)C)c(O)c(C(=O)C(C)C)c2O)c(O)c(C(=O)C(C)C)c1O`, the inhibition of growth at 10 µM with ACHN turned out to be 30%; with PANC-1, 12%; in the experiment on Calu-1, 16%; with NCI-H460 it was 25%; with HCT-116, 6%.

As to `CC(C)CC(=O)c1c(O)c(C(=O)CC(C)C)c(O)c(C(c2ccc3c(c2)Cc2ccccc2-3)c2c(O)c(C(=O)CC(C)C)c(O)c(C(=O)CC(C)C)c2O)c1O`, the inhibition of growth at 10 µM in the experiment with ACHN amounted to 17%; with PANC-1 it was 18%; in the experiment with Calu-1 it was 0%; in the experiment with NCI-H460 it was 15%; with HCT-116, 0%.

As to `CC(=O)c1c(O)c(C(C)=O)c(O)c(C(C)c2c(O)c(C(C)=O)c(O)c(C(C)=O)c2O)c1O`, the inhibition of growth at 10 µM worked out at 19% with ACHN; 0% in the experiment with PANC-1; 38% in the experiment on Calu-1; 0% with NCI-H460; 3% in the experiment with HCT-116.

Regarding `CCC(c1c(O)c(C(=O)CC(C)C)c(O)c(C(=O)CC(C)C)c1O)c1c(O)c(C(=O)CC(C)C)c(O)c(C(=O)CC(C)C)c1O`, the inhibition of growth at 10 µM in the experiment on ACHN was 0%; in the experiment on PANC-1, 0%; in the experiment on Calu-1, 10%; with NCI-H460, 10%; with HCT-116 it was 22%.

With `CC(C)CC(=O)c1c(O)c(C=O)c(O)c(C(c2cc3ccccc3o2)c2c(O)c(C=O)c(O)c(C(=O)CC(C)C)c2O)c1O`, the inhibition of growth at 10 µM is 6% in the experiment on ACHN; 0% in the experiment with PANC-1; 2% in the experiment on Calu-1; 5% with NCI-H460; 11% in the experiment on HCT-116.

With `CC(=O)c1c(O)c(C(C)=O)c(O)c(C(c2ccccc2)c2c(O)c(C(C)=O)c(O)c(C(C)=O)c2O)c1O`, the inhibition of growth at 10 µM in the experiment on ACHN worked out at 29%; in the experiment with PANC-1, 0%; in the experiment with Calu-1, 47%; with NCI-H460, 29%; with HCT-116, 0%.

`CC(=O)c1c(O)c(C(C)=O)c(O)c(C(c2ccccn2)c2c(O)c(C(C)=O)c(O)c(C(C)=O)c2O)c1O`: the inhibition of growth at 10 µM is 12% in the experiment on ACHN; 0% in the experiment with PANC-1; 24% with Calu-1; 0% in the experiment on NCI-H460; 11% in the experiment on HCT-116.

Turning to `CC(C)CC(=O)c1c(O)c(C=O)c(O)c(C(c2ccncc2)c2c(O)c(C=O)c(O)c(C(=O)CC(C)C)c2O)c1O`, the inhibition of growth at 10 µM in the experiment on ACHN amounted to 21%; in the experiment on PANC-1 it was 5%; in the experiment with Calu-1, 17%; in the experiment with NCI-H460, 0%; with HCT-116 it was 0%.
